Test results reported in ChEMBL document CHEMBL4196141, “Improved Antibacterial Activity of the Marine Peptide N6 against Intracellular Salmonella Typhimurium by Conjugating with the Cell-Penetrating Peptide Tat11 via a Cleavable Linker” (J Med Chem, 2018).
Converted amounts (≈) assume the structure as drawn. The source made the active and inactive calls. No cut-off for these calls is given here. Positions of bridges follow the written chain, without caps; N, C: chain ends. Residues, ends and D or L forms follow the SMILES beside them.

Columns and labels:
[1] = Drug internalization in mouse RAW264.7 using FITC-labeled compound at 2 uM incubated for 2 hrs at 4 degC by flow cytometry; type: ADME, cell-based; conditions: raw264.7, 2 h
[2] = Drug internalization in mouse RAW264.7 using FITC-labeled compound at 2 uM pre-incubated for 1 hr with macropinocytosis inhibitor amiloride followed by compound addition and subsequent incubation for 2 hrs by flow cytometry; type: ADME, cell-based; conditions: raw264.7, 2 h
In short: (§1)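 RAW264.7 cells were pretreated 1 h at 37 °C with 3 mM amiloride, 20 µM nocodazole, 6 µg/mL chlorpromazine or 5 mM MβCD. FITC-labeled peptide was then added for 2 h at 37 °C. Extracellular fluorescence was quenched with 0.4% Trypan blue and intracellular fluorescence read by flow cytometry against an untreated control.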

Salmonella typhimurium [3] = experiment: Antibacterial activity against Salmonella typhimurium ATCC 14028 incubated for 16 to 18 hrs at pH 7.2 by broth microdilution method; type: functional, Salmonella enterica subsp. enterica serovar Typhimurium; conditions: Salmonella enterica
In short: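 Broth microdilution in MH broth. S. Typhimurium ATCC14028 was grown overnight at 37 °C to semi-log phase, pelleted, and diluted to OD600 0.01; final inoculum was 5 × 10^5 CFU/mL. Plates were incubated 16–18 h at 37 °C. MIC is the lowest peptide concentration with no visible growth. Data are in duplicate from at least two independent experiments.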

[4] = Drug internalization in mouse RAW264.7 using FITC-labeled compound at 2 uM pre-incubated for 1 hr with tubulin polymerization inhibitor nocodazole followed by compound addition and subsequent incubation for 2 hrs by flow cytometry; type: ADME, cell-based; conditions: raw264.7, 2 h; in short: as §1
[5] = Drug localisation in cytosol of mouse RAW264.7 using FITC-labeled compound at 5 uM incubated for 2 hrs by confocal microscopy; type: ADME, cell-based
In short: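 RAW264.7 cells were plated for 18 h at 37 °C, then given 5 µM FITC or FITC-labeled peptide for 2 h. Nuclei were stained with Hoechst 33342 and membranes with FM 4-64 (each 5 µg/mL) for 30 min at 37 °C. Cells were PBS-washed and imaged by confocal fluorescence microscopy.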

[6] = Drug internalization in mouse RAW264.7 using FITC-labeled compound at 2 uM pre-incubated for 1 hr with lipid rafts disruptor methyl-beta-cyclodextrin followed by compound addition and subsequent incubation for 2 hrs by flow cytometry; type: ADME, cell-based; conditions: raw264.7, 2 h; in short: as §1
[7] = Drug internalization in mouse RAW264.7 using FITC-labeled compound at 2 uM pre-incubated for 1 hr with clathrin-mediated endocytosis inhibitor chlorpromazine followed by compound addition and subsequent incubation for 2 hrs by flow cytometry; type: ADME, cell-based; conditions: raw264.7, 2 h; in short: as §1
Salmonella typhimurium [8] = experiment: Antibacterial activity against Salmonella typhimurium ATCC 14028 using 1 hr cathepsin B pre-treated compound at pH 5 incubated for 16 to 18 hrs at by broth microdilution method; type: functional, Salmonella enterica subsp. enterica serovar Typhimurium; conditions: Salmonella enterica
In short: (§2)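 Cathepsin B (bovine spleen, 10 µg/mL) was added for 1 h at 37 °C, and the reaction was stopped with 9 volumes of MHB. MIC was then run by broth microdilution (5 × 10^5 CFU/mL, 16–18 h, 37 °C) in medium adjusted to pH 5.0.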

[9] = Cytotoxicity in mouse RAW264.7 assessed as cell survival at 100 uM incubated for 8 hrs by MTT assay; type: cell-based; conditions: RAW264.7 cells, read-out: Survival
In short: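 RAW264.7 cells seeded at 2.5 × 10^4 cells/well, cultured 24 h, then exposed for 8 h to 2-fold dilutions from 100 to 0.625 µM. MTT at 5 mg/mL added for 4 h, formazan dissolved in DMSO, absorbance read at 570 nm. Untreated cells served as control. Samples run in triplicate.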

Salmonella typhimurium [10] = experiment: Antibacterial activity against Salmonella typhimurium ATCC 14028 infected in ICR mouse model of peritonitis assessed as mouse survival at 1 umol/kg, ip dosed at 0.5 and 8 hrs post infection and measured daily for 7 days
[11] = Drug uptake in mouse RAW264.7 using FITC-labeled compound at 5 uM incubated for 0.5 hrs by flow cytometry; type: ADME, cell-based; conditions: raw264.7, 0.5 h
In short: (§3)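 Confluent RAW264.7 cells were resuspended in PBS and incubated at 37 °C with 5 µM FITC-labeled peptide. Samples taken at 0.5 h and 2 h were quenched with 0.4% Trypan blue for extracellular fluorescence. Uptake (percent internalized cells) was read by flow cytometry, with free FITC as negative control.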

Salmonella typhimurium [12] = experiment: Antibacterial activity against Salmonella typhimurium ATCC 14028 using 1 hr cathepsin B pre-treated compound followed by incubation for 16 to 18 hrs at pH 5 by broth microdilution method; type: functional, Salmonella enterica subsp. enterica serovar Typhimurium; conditions: Salmonella enterica; in short: as §2
[13] = Induction of hemolysis in mouse RBC at 100 uM incubated for 1 hrs at 37 degC; type: cell-based, Erythrocyte; conditions: red blood cells (erythrocytes), read-out: Activity
In short: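 Fresh mouse erythrocytes were washed three times in 0.9% NaCl, and an 8% suspension was incubated with peptide (2-fold dilutions, 100 to 0.3125 µM) for 1 h at 37 °C. Released hemoglobin was read at 540 nm. 1% Triton X-100 defined 100% lysis; polymyxin served as positive control and NaCl as negative.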

[14] = Drug uptake in mouse RAW264.7 using FITC-labeled compound at 5 uM incubated for 2 hrs by flow cytometry; type: ADME, cell-based; conditions: raw264.7, 2 h; in short: as §3
Salmonella typhimurium [15] = experiment: Bactericidal activity against 2 hrs-gentamicin pre-exposed Salmonella typhimurium ATCC 14028 assessed as effect on bacterial re-growth at 10 uM measured within 6 hrs; type: functional, organism-based; conditions: Salmonella enterica subsp. enterica serovar Typhimurium
In short: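 RAW264.7 cells in DMEM/10% FBS were infected with S. Typhimurium ATCC14028 at MOI 10 for 1 h, then given 100 µg/mL gentamicin for 2 h at 37 °C and washed. Cells were treated with 10 µM agent for 1, 3, 6, 9 and 12 h, lysed with 0.1% Triton X-100, and surviving intracellular bacteria were serially diluted and plated for CFU.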

Salmonella typhimurium [16] = experiment: Antibacterial activity against Salmonella typhimurium ATCC 14028 infected in ICR mouse model of peritonitis assessed as reduction colony forming units in intracellular fluids at 1 umol/kg, ip dosed at 2 hrs post infection and measured after 10 hrs post dose; type: functional, Salmonella enterica subsp. enterica serovar Typhimurium
In short: (§4)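 Six-week-old female ICR mice (six per group) received ip S. Typhimurium ATCC14028 (5 × 10^5 CFU, 0.5 mL). Peptide was given ip 2 h post-infection and mice were killed 10 h after treatment. Peritoneum was lavaged with 5 mL ice-cold PBS and total CFU counted. For intracellular CFU, pelleted cells were treated with 100 µg/mL gentamicin for 1 h at 37 °C, washed, lysed and plated. PBS served as negative control, ciprofloxacin as positive.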

Salmonella typhimurium [17] = experiment: Antibacterial activity against Salmonella typhimurium ATCC 14028 infected in ICR mouse model of peritonitis assessed as reduction colony forming units in kidney at 1 to 2 umol/kg, ip dosed at 2 hrs post infection and measured after 10 hrs post dose; type: functional, Salmonella enterica subsp. enterica serovar Typhimurium
In short: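 Female ICR mice, six weeks old (six per group), were infected ip with S. Typhimurium ATCC14028 (5 × 10^5 CFU, 0.5 mL). Peptide was given ip at 1, 1.5 or 2 µmol/kg 2 h post-infection. Mice were killed 10 h after treatment, and kidneys and spleens were homogenized in sterile PBS for CFU counts of translocated bacteria. PBS-treated mice served as negative control, ciprofloxacin-treated mice as positive.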

Salmonella typhimurium [18] = experiment: Antibacterial activity against Salmonella typhimurium ATCC 14028 infected in ICR mouse model of peritonitis assessed as reduction colony forming units in total peritoneal fluids at 1 umol/kg, ip dosed at 2 hrs post infection and measured after 10 hrs post dose; type: functional, Salmonella enterica subsp. enterica serovar Typhimurium; in short: as §4

N=C(N)NCCC[C@H](NC(=O)[C@H](CCCNC(=N)N)NC(=O)[C@H](CCCNC(=N)N)NC(=O)[C@H](CCC(N)=O)NC(=O)[C@H](CCCNC(=N)N)NC(=O)[C@H](CCCNC(=N)N)NC(=O)[C@H](CCCCN)NC(=O)[C@H](CCCCN)NC(=O)[C@H](CCCNC(=N)N)NC(=O)CNC(=O)[C@@H](N)Cc1ccc(O)cc1)C(=O)O
Drug uptake [1]: Not Active
Drug uptake [2]: Not Active
MIC (Salmonella typhimurium [3]): > 82.1 µM
Drug uptake [4]: Active
Drug uptake [5]: Active
Drug uptake [6]: Not Active
Drug uptake [7]: Not Active

CC(C)[C@@H]1NC(=O)CNC(=O)[C@H](CC(N)=O)NC(=O)[C@H](CCCNC(=N)N)NC(=O)[C@H](Cc2ccc(O)cc2)NC(=O)[C@H](C(C)C)NC(=O)[C@@H](NC(=O)[C@@H](NC(=O)[C@H](CC(N)=O)NC(=O)[C@H](Cc2c[nH]c3ccccc23)NC(=O)[C@H](C)NC(=O)[C@H](Cc2ccccc2)NC(=O)CN)C(C)C)CSSC[C@@H](C(=O)N[C@@H](Cc2cnc[nH]2)C(=O)N[C@@H](CCCNC(=N)N)C(=O)N[C@@H](CCCNC(=N)N)C(=O)N[C@@H](C)C(=O)N[C@@H](CC(N)=O)C(=O)O)NC(=O)[C@H](C(C)C)NC(=O)[C@H](CCCNC(=N)N)NC1=O (H-GFAWNVCVYRNGVRVCHRRAN-OH; disulfide 7-16)
MIC (Salmonella typhimurium [3]): 0.81 µM (≈ 2.01 µg/mL)
MIC (Salmonella typhimurium [8]): 1.62 µM (≈ 4.01 µg/mL)
viability at 8 h, 100 µM [9]: 94.6%
Activity (Salmonella typhimurium [10]): 33.4%
Drug uptake [11]: 28.7%
Drug uptake [5]: Not Active
MIC (Salmonella typhimurium [12]): 13 µM (≈ 32.1 µg/mL)
hemolysis at 1 h, 100 µM [13]: 2.06%
Drug uptake [14]: 71.9%
Activity (Salmonella typhimurium [15]): inactive
Activity (Salmonella typhimurium [16]): 0.43 log10CFU
Activity (Salmonella typhimurium [17]): 0.6 log10CFU
Activity (Salmonella typhimurium [18]): 1.01 log10CFU
